Laboratory results published in ChEMBL document CHEMBL3102812 (J Med Chem, 2013).
≈ marks a conversion by molar mass, not a printed value. Calls of active or inactive are those of the source. The calls are words filed in the database; no cut-off is given here.

Tests used:
[1] = Kinetic aqueous solubility of the compound in phosphate buffer at pH 6.5 by nephelometric analysis
[2] = Kinetic aqueous solubility of the compound in phosphate buffer at pH 2 by nephelometric analysis; conditions: for solubility kinetic: phosphate buffer
[3] = Partition coefficient, log D of the compound at pH 7.4 by chromatographic method; conditions: octanol/water
Mus musculus [4] = experiment: Toxicity in Swiss mouse at 20 mg/kg, po; conditions: in vivo
Trypanosoma cruzi [5] = experiment: Antitrypanosomal activity against Trypanosoma cruzi Tulahuen 6 infected in Swiss mouse assessed as reduction in blood parasitemia at 20 mg/kg, po qd administered on day 8 post-infection for 10 days by microscopic analysis; type: functional, organism-based; set-up: dose 20 mg/kg
In short: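 Infected Swiss mice dosed orally at 20 mg/kg once daily for up to 10 days starting day 8 pi; blood parasitemia followed by microscopy throughout dosing, scored as cleared or not during the dosing period.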

Trypanosoma cruzi [6] = experiment: Antitrypanosomal activity against Trypanosoma cruzi Tulahuen 6 amastigotes infected in rat L6 cells after 96 hrs by colorimetric method; type: functional, organism-based; conditions: Tulahuen 6, L6, 96 h
Cytochrome P450 3A4 = Cytochrome P450 3A4 (Homo sapiens, UniProt P08684); experiment: Inhibition of CYP3A4 in human liver microsomes assessed as 6beta-hydroxylation of testosterone
Sequence of Cytochrome P450 3A4 (P08684 whole entry): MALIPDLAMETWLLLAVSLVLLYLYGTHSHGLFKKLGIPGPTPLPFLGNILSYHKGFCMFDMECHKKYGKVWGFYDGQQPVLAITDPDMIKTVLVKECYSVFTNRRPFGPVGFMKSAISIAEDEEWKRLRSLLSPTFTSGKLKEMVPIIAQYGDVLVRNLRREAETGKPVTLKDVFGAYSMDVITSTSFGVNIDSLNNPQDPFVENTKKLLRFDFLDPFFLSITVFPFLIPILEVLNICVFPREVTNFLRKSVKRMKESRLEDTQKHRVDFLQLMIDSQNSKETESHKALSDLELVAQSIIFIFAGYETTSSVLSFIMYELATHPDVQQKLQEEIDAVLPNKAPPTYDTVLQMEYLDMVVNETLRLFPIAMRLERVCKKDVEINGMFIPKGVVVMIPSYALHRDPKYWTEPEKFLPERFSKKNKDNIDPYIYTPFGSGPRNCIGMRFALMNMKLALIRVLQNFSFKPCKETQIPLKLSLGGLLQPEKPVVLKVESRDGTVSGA

Mus musculus [7] = experiment: Toxicity in Swiss mouse assessed as weight loss at 50 mg/kg, po bid for 2.5 days; type: organism-based; set-up: dose 50 mg/kg, route oral; conditions: in vivo, 60 h
In short: (§1)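 Acute toxicity by stepwise cumulative oral dosing in two mice per compound: 25 and/or 50 mg/kg twice daily for 2.5 days to […]; animals observed for 1 week after the last dose for adverse effects and weight loss.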

Mus musculus [8] = experiment: Toxicity in Swiss mouse assessed as weight loss at 25 mg/kg, po bid for 2.5 days; type: organism-based; set-up: dose 25 mg/kg, route oral; conditions: in vivo, 60 h; in short: as §1
Trypanosoma cruzi [9] = experiment: Antitrypanosomal activity against Trypanosoma cruzi Tulahuen 6 infected in Swiss mouse at 20 mg/kg, po qd administered on day 8 post-infection for 20 days followed by 10 days non-treatment period followed by three cycles of immunosuppression measured on day 58 post-infection by PCR analysis; type: functional, organism-based; set-up: dose 20 mg/kg
Trypanosoma cruzi [10] = experiment: Antitrypanosomal activity against Trypanosoma cruzi Tulahuen 6 infected in Swiss mouse assessed as mouse survival at 20 mg/kg, po qd administered on day 8 post-infection measured on same day by microscopic analysis; type: functional, organism-based; set-up: dose 20 mg/kg
Mus musculus [11] = experiment: Oral bioavailability in Swiss mouse at 20 mg/kg by LC/MS analysis; type: ADME, organism-based; conditions: in vivo
[12] = Half life in Swiss mouse at 20 mg/kg, po by LC/MS analysis; type: ADME, organism-based; set-up: dose 20 mg/kg, route oral; conditions: in vivo
[13] = Volume of distribution at steady state in Swiss mouse at 2 mg/kg, iv and 20 mg/kg, po by LC/MS analysis; type: ADME, organism-based; conditions: in vivo, read-out: Vdss
[14] = Half life in Swiss mouse at 2 mg/kg, iv by LC/MS analysis; type: ADME, organism-based; set-up: dose 2 mg/kg, route intravenous; conditions: in vivo
[15] = Plasma clearance in Swiss mouse at 2 mg/kg, iv and 20 mg/kg, po by LC/MS analysis; type: ADME, organism-based
Trypanosoma cruzi [16] = experiment: Antitrypanosomal activity against Trypanosoma cruzi Tulahuen 6 infected in Swiss mouse at 5 mg/kg, po qd administered on day 8 post-infection for 20 days followed by 10 days non-treatment period followed by three cycles of immunosuppression measured on day 58 post-infection by PCR analysis; type: functional, organism-based; set-up: dose 5 mg/kg
Trypanosoma cruzi [17] = experiment: Antitrypanosomal activity against Trypanosoma cruzi Tulahuen 6 infected in Swiss mouse assessed as mouse survival at 10 mg/kg, po qd administered on day 8 post-infection for 20 days followed by 10 days non-treatment measured on day 37 post-infection by microscopic analysis; type: functional, organism-based; set-up: dose 10 mg/kg
Trypanosoma cruzi [18] = experiment: Antitrypanosomal activity against Trypanosoma cruzi Tulahuen 6 infected in Swiss mouse assessed as mouse survival at 10 mg/kg, po qd administered on day 8 post-infection for 20 days measured on day 28 post-infection by microscopic analysis; type: functional, organism-based; set-up: dose 10 mg/kg
In short: (§2)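 Outbred female Swiss mice (~8 weeks) infected with mouse-passaged Tulahuen TcVI trypomastigotes; oral dosing once daily for 20 days from day 8 post-infection, suspension in 0.5% HPMC, 0.4% Tween 80, 0.5% benzyl alcohol, 5% DMSO in water; blood parasitemia by microscopy (LOD 20 000 parasites/mL); mice with recurring parasitemia euthanized; survival counted per starting group; 10-day untreated period days 28–37.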

Trypanosoma cruzi [19] = experiment: Antitrypanosomal activity against Trypanosoma cruzi Tulahuen 6 infected in Swiss mouse assessed as mouse survival at 5 mg/kg, po qd administered on day 8 post-infection for 20 days followed by 10 days non-treatment measured on day 37 post-infection by microscopic analysis; type: functional, organism-based; set-up: dose 5 mg/kg
Trypanosoma cruzi [20] = experiment: Antitrypanosomal activity against Trypanosoma cruzi Tulahuen 6 infected in Swiss mouse assessed as mouse survival at 5 mg/kg, po qd administered on day 8 post-infection for 20 days measured on day 28 post-infection by microscopic analysis; type: functional, organism-based; set-up: dose 5 mg/kg
Trypanosoma cruzi [21] = experiment: Antitrypanosomal activity against Trypanosoma cruzi Tulahuen 6 infected in Swiss mouse assessed as mouse survival at 10 mg/kg, po qd administered on day 8 post-infection measured on same day by microscopic analysis; type: functional, organism-based; set-up: dose 10 mg/kg
Trypanosoma cruzi [22] = experiment: Antitrypanosomal activity against Trypanosoma cruzi Tulahuen 6 infected in Swiss mouse assessed as mouse survival at 5 mg/kg, po qd administered on day 8 post-infection measured on same day by microscopic analysis; type: functional, organism-based; set-up: dose 5 mg/kg
Trypanosoma cruzi [23] = experiment: Antitrypanosomal activity against Trypanosoma cruzi Tulahuen 6 infected in Swiss mouse assessed as mouse survival at 20 mg/kg, po qd administered on day 8 post-infection for 20 days followed by 10 days non-treatment measured on day 37 post-infection by microscopic analysis; type: functional, organism-based; set-up: dose 20 mg/kg; in short: as §2
Trypanosoma cruzi [24] = experiment: Antitrypanosomal activity against Trypanosoma cruzi Tulahuen 6 infected in Swiss mouse assessed as mouse survival at 20 mg/kg, po qd administered on day 8 post-infection for 20 days measured on day 28 post-infection by microscopic analysis; type: functional, organism-based; set-up: dose 20 mg/kg

SMILES	solubility kinetic [1]	solubility kinetic [2]	chromatographic logD [3]	Activity (Mus musculus [4])	Activity (Trypanosoma cruzi [5])	IC50 (Trypanosoma cruzi [6])	IC50 (Cytochrome P450 3A4)	further results
Cc1ccccc1CN1CCC(N(c2ccc(C(F)(F)F)cc2)c2cccnc2)CC1	3.1 µg/mL (≈ 7.29 µM)	> 100 µg/mL	> 5.3	–	–	–	–	–
N#Cc1ccc(C(c2cccnc2)N2CCC(NC(=O)c3c(F)cccc3F)CC2)cc1 (stereo not given)	–	–	–	Non-toxic	inactive	19 nM	–	–
N#Cc1ccc(C(C(=O)N2CCN(c3ccc(C(F)(F)F)nc3)CC2)c2cccnc2)cc1 (stereo not given)	25 µg/mL (≈ 55.4 µM)	> 100 µg/mL	3	–	–	–	> 20000 nM	–
CS(=O)(=O)c1ccc(N2CCN(C(=O)C(c3ccc(Cl)cc3)c3cccnc3)CC2)cc1 (stereo not given)	6.3 µg/mL (≈ 13.4 µM)	> 100 µg/mL	3	Non-toxic	–	2 nM	4000 nM	–
N#Cc1cccc(N2CCC(NC(c3cccnc3)c3ccc(Cl)cc3F)CC2)c1 (stereo not given)	–	–	–	Non-toxic	inactive	13 nM	–	–
FC(F)(F)c1ccc(N(c2cccnc2)C2CCN(c3ccc(C(F)(F)F)cn3)CC2)cc1	< 1.6 µg/mL	> 100 µg/mL	> 5.3	Non-toxic	Active	17 nM	–	Activity (Mus musculus [7]): Non-toxic; Activity (Mus musculus [8]): Non-toxic; Activity (Trypanosoma cruzi [9]): Active; Activity (Trypanosoma cruzi [10]): Active; F (Mus musculus [11]): 95%; half-life [12]: 12.5 h; Vd [13]: 4.4 L/kg; half-life [14]: 8.6 h; clearance [15]: 8.1 mL/min/kg
N#Cc1ccc(C(C(=O)N2CCN(c3ccc(C(F)(F)F)cn3)CC2)c2cccnc2)cc1 (stereo not given)	6.3 µg/mL (≈ 14 µM)	50 µg/mL (≈ 111 µM)	3.5	Non-toxic	–	12 nM	> 20000 nM	–
O=C([C@@H](c1ccc(Cl)cc1)c1cccnc1)N1CCN(c2ccc(C(F)(F)F)cc2)CC1	1.6 µg/mL (≈ 3.48 µM)	> 100 µg/mL	4.5	Non-toxic	–	–	15000 nM	Activity (Mus musculus [7]): Non-toxic; Activity (Mus musculus [8]): Non-toxic; Activity (Trypanosoma cruzi [16]): inactive; Activity (Trypanosoma cruzi [17]): Active; Activity (Trypanosoma cruzi [18]): Active; Activity (Trypanosoma cruzi [19]): Active; Activity (Trypanosoma cruzi [20]): Active; Activity (Trypanosoma cruzi [21]): Active; Activity (Trypanosoma cruzi [22]): Active; F (Mus musculus [11]): 64%; half-life [12]: 8.2 h; Vd [13]: 4.2 L/kg; half-life [14]: 5.9 h; clearance [15]: 7.7 mL/min/kg
Cc1ncsc1C(=O)N1CCC(NC(c2ccc(C(F)(F)F)cc2)c2cccnc2)CC1 (stereo not given)	–	–	–	Non-toxic	inactive	58 nM	–	–
N#Cc1ccc(N(c2cccnc2)C2CCN(c3ccc(C(F)(F)F)cc3)CC2)cc1	< 1.6 µg/mL	25 µg/mL (≈ 59.2 µM)	4.7	Non-toxic	–	3 nM	–	–
Cc1cc(C(=O)NC2CCN(C(c3ccc(C#N)cc3)c3cccnc3)CC2)n(C)n1 (stereo not given)	–	–	–	Non-toxic	inactive	47 nM	–	–
N#Cc1ccc(C(C(=O)N2CCN(c3ccc(C(F)(F)F)cc3)CC2)c2cccnc2)cc1 (stereo not given)	3.1 µg/mL (≈ 6.88 µM)	> 100 µg/mL	3.8	Non-toxic	–	12 nM	> 20000 nM	–
CC[C@@H]([C@H](C)O)n1ncn(-c2ccc(N3CCN(c4ccc(OC[C@@H]5CO[C@@](Cn6cncn6)(c6ccc(F)cc6F)C5)cc4)CC3)cc2)c1=O [POSACONAZOLE]	–	–	–	Non-toxic	Active	1 nM	–	Activity (Trypanosoma cruzi [9]): Active; Activity (Trypanosoma cruzi [18]): Active; Activity (Trypanosoma cruzi [10]): Active; Activity (Trypanosoma cruzi [23]): Active
CC(C)(C)CC(=O)N1CCC(N(c2ccc(Cl)cc2)c2cccnc2)CC1	6.3 µg/mL (≈ 16.3 µM)	> 100 µg/mL	4.2	–	–	–	–	–
FC(F)(F)c1ccc(N(c2cncnc2)C2CCN(c3ccc(C(F)(F)F)cn3)CC2)cc1	< 1.6 µg/mL	12.5 µg/mL (≈ 26.7 µM)	4.9	Non-toxic	–	5 nM	6300 nM	–
N#Cc1ccc(C(c2cccnc2)N2CCC(NC(=O)c3ccccc3)CC2)cc1 (stereo not given)	–	–	–	Non-toxic	inactive	24 nM	–	–
O=C(C(c1ccc(Cl)cc1)c1cccnc1)N1CCN(c2ccc(C(F)(F)F)nc2)CC1 (stereo not given)	6.3 µg/mL (≈ 13.7 µM)	50 µg/mL (≈ 108 µM)	3.7	Non-toxic	–	8 nM	> 20000 nM	–
N#Cc1ccccc1N1CCC(N(c2ccc(C(F)(F)F)cc2)c2cccnc2)CC1	< 1.6 µg/mL	> 100 µg/mL	4.9	–	–	–	5200 nM	–
Fc1cc(Cl)ccc1C(NC1CCN(c2ccc(C(F)(F)F)cc2)CC1)c1cccnc1 (stereo not given)	–	–	–	Non-toxic	Active	11 nM	–	–
FC(F)(F)c1ccc(N(c2cccnc2)C2CCN(c3ccc(Cl)cc3)CC2)cc1	< 1.6 µg/mL	> 100 µg/mL	> 5.3	–	–	–	–	–
CS(=O)(=O)c1ccc(N2CCC(N(c3ccc(C#N)cc3)c3cccnc3)CC2)cc1	< 1.6 µg/mL	25 µg/mL (≈ 57.8 µM)	3	Non-toxic	–	2 nM	12000 nM	–
FC(F)(F)c1ccc(N2CCC(N(c3ccc(C(F)(F)F)cc3)c3cccnc3)CC2)cc1	–	–	–	–	–	17 nM	–	–
CS(=O)(=O)c1ccc(N2CCN(C(=O)C(c3ccc(C#N)cc3)c3cccnc3)CC2)cc1 (stereo not given)	3.1 µg/mL (≈ 6.73 µM)	25 µg/mL (≈ 54.3 µM)	2.4	Non-toxic	–	24 nM	> 20000 nM	–
N#Cc1ccc(C(O)(c2ccc(C(F)(F)F)cc2)c2cccnc2)cc1 (stereo not given)	–	–	–	Non-toxic	Active	–	–	–
N#Cc1ccc(C(O)(c2ccc(C(F)(F)F)cc2)c2cccnc2)c(F)c1 (stereo not given)	–	–	–	Non-toxic	Active	–	–	–
O=C([C@H](c1ccc(Cl)cc1)c1cccnc1)N1CCN(c2ccc(C(F)(F)F)cc2)CC1	1.6 µg/mL (≈ 3.48 µM)	> 100 µg/mL	4.5	–	–	–	17000 nM	–
O=C(C(c1ccc(Cl)cc1)c1cccnc1)N1CCN(c2ccc(C(F)(F)F)cn2)CC1 (stereo not given)	3.1 µg/mL (≈ 6.73 µM)	–	4.2	Non-toxic	–	12 nM	7000 nM	Kinetic solubility ([2]; buffer): 25 µg/mL
O=C(C(c1ccc(Cl)cc1)c1cccnc1)N1CCN(c2ccc(C(F)(F)F)cc2)CC1 (racemic)	1.6 µg/mL (≈ 3.48 µM)	> 100 µg/mL	4.5	Non-toxic	Active	–	16000 nM	Activity (Mus musculus [7]): Non-toxic; Activity (Mus musculus [8]): Non-toxic; Activity (Trypanosoma cruzi [9]): inactive; Activity (Trypanosoma cruzi [24]): Active; Activity (Trypanosoma cruzi [10]): Active; Activity (Trypanosoma cruzi [23]): Active
